Test results reported in ChEMBL document CHEMBL1153453, “Schiff bases of 3-formylchromone as thymidine phosphorylase inhibitors” (Bioorg Med Chem, 2009).

These compounds were tested against Thymidine phosphorylase (Escherichia coli K-12, UniProt P07650) (assay: Inhibition of Escherichia coli thymidine phosphorylase). Details: not given; call rule not given here.
In short: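 E. coli thymidine phosphorylase, 0.05 or 0.002 U, in potassium phosphate buffer pH 7.4, preincubated with test compound 10 min at 25 °C. A 290 nm pre-read was then taken, substrate added (1.5 mM stock), and absorbance at 290 nm read after 10, 20 and 30 min. Increasing compound concentrations were tested in triplicate. IC50 was calculated from the inhibition data.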

Chain of Thymidine phosphorylase (P07650 whole entry): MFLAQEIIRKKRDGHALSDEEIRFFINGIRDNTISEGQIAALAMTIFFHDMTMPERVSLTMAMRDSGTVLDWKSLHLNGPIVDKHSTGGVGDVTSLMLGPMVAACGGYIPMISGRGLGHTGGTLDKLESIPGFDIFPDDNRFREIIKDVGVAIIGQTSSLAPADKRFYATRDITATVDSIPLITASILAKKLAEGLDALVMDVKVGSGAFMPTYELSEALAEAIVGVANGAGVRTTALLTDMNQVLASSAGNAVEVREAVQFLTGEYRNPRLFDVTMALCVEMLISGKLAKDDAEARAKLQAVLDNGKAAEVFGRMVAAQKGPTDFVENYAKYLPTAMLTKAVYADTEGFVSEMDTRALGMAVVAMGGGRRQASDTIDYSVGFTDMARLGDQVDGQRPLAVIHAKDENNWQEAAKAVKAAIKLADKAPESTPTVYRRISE

| IC50 | Compound |
| --- | --- |
| Not Active | O=C(O)c1ccccc1/N=C/c1coc2ccccc2c1=O |
| Not Active | Cc1cccc(C)c1/N=C/c1coc2ccccc2c1=O |
| Not Active | COc1cccc(/N=C/c2coc3ccccc3c2=O)c1 |
| Not Active | Cc1ccc(/N=C/c2coc3ccccc3c2=O)cc1 |
| Not Active | O=c1c(/C=N/c2ccncc2)coc2ccccc12 |
| Not Active | O=c1c(/C=N/c2cccnc2)coc2ccccc12 |
| Not Active | COc1cc([N+](=O)[O-])ccc1/N=C/c1coc2ccccc2c1=O |
| Not Active | CC(C)(C)NC(NC(C)(C)C)c1coc2ccccc2c1=O |

Same assay, conditions: read-out: IC50

| IC50 [µM] | Compound |
| --- | --- |
| 19.8 | COc1cc(/N=C/c2coc3ccccc3c2=O)ccc1C |
| 480 | Cc1cccc([N+](=O)[O-])c1/N=C/c1coc2ccccc2c1=O |
| 150 | O=c1c(/C=N/CC/N=C/c2coc3ccccc3c2=O)coc2ccccc12 |
| 75.9 | O=C(c1ccccc1)c1cc(Cl)ccc1/N=C/c1coc2ccccc2c1=O |
| 40.3 | O=c1c(/C=N/c2ccc(Cl)cc2Cl)coc2ccccc12 |
| 67.3 | Cc1cccc(/N=C/c2coc3ccccc3c2=O)c1 |
| 146 | CCC(=O)N/N=C/c1coc2ccccc2c1=O |
| 473 | O=c1c(/C=N/C(CO)Cc2ccccc2)coc2ccccc12 (configuration not stated) |
| 340 | O=c1c(/C=N/c2ncccc2O)coc2ccccc12 |
